Measurements from ChEMBL document CHEMBL4622936, “Discovery of the potent non-steroidal glucocorticoid receptor modulator BAY 1003803 as clinical candidate” (Bioorg Med Chem Lett, 2020).
Each block holds one molecule with its values, some of them ahead of it.

What was measured:
[1] = Inhibition of collagenase (unknown origin) transfected in human HeLa cells by luciferase reporter gene assay; assay type: cell-based
HeLa = experiment: Inhibition of collagenase (unknown origin) transfected in human HeLa cells by luciferase reporter gene assay relative to control; assay type: cell-based
[2] = Lipophilicity, logP of compound; assay type: physicochemical; details: octanol/water
THP-1 [3] = experiment: Immunomodulatory activity in human THP1 cells assessed as reduction in LPS-induced IL-8 production; assay type: functional, cell-based
Procedure, shortened: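 Human promyeloid THP-1 cells were stimulated with lipopolysaccharide to induce IL-8 synthesis, and inhibition of IL-8 production by the test compound was measured.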

THP-1 [4] = experiment: Immunomodulatory activity in human THP1 cells assessed as reduction in LPS-induced IL-8 production relative to control; assay type: functional
[5] = Mutagenicity in Salmonella typhimurium by Ames test; assay type: toxicity; details: salmonella enterica subsp. enterica serovar typhimurium
[6] = Clearance in female Wistar rat blood at 5 mg/kg, iv; assay type: ADME, organism-based; details: whole blood
[7] = Terminal half life in female Beagle dog blood at 1 mg/kg, iv; assay type: ADME, organism-based, Canis lupus familiaris; details: whole blood, read-out: beta t1/2 (converted)
[8] = Metabolic stability in rat Hepatocyte assessed as intrinsic clearance; assay type: ADME, cell-based; details: hepatocytes, read-out: CLH (converted)
[9] = Clearance in female Beagle dog blood at 1 mg/kg, iv; assay type: ADME, organism-based, Canis lupus familiaris; details: whole blood
PBMC [10] = experiment: Inhibition of LPS-induced IL12p40 release in human PBMC cells; assay type: functional, cell-based
Procedure, shortened: (§1)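 Primary human peripheral blood mononuclear cells were stimulated with LPS (IL-12p40, TNFα) or PHA (IFNγ, IL-2, IL-4). Cytokine release was measured with test compound, and clobetasol and dexamethasone were run in parallel as reference glucocorticoids.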

[11] = Clearance in female Wistar rat plasma at 5 mg/kg, iv; assay type: ADME, organism-based
PBMC [12] = experiment: Inhibition of LPS-induced TNFalpha release in human PBMC cells relative to control; assay type: functional
[13] = Metabolic stability in dog Hepatocyte assessed as intrinsic clearance; assay type: ADME, cell-based, Canis lupus familiaris; details: hepatocytes, read-out: CLH (converted)
[14] = Volume of distribution at steady state in female Beagle dog blood at 1 mg/kg, iv; assay type: ADME, organism-based, Canis lupus familiaris; details: whole blood, read-out: Vdss
[15] = Volume of distribution at steady state in female Wistar rat blood at 5 mg/kg, iv; assay type: ADME, organism-based; details: whole blood, read-out: Vdss
[16] = Drug metabolism in rat Hepatocyte assessed as demethylation product M-3 formation; assay type: ADME, cell-based; details: hepatocytes
PBMC [17] = experiment: Inhibition of PHA-induced IFNgamma release in human PBMC cells; assay type: functional, cell-based; procedure, shortened: as §1
[18] = Terminal half life in female Wistar rat blood at 5 mg/kg, iv; assay type: ADME, organism-based; details: whole blood, read-out: beta t1/2 (converted)
[19] = Drug metabolism in human Hepatocyte assessed as demethylation product M-5 formation; assay type: ADME, cell-based; details: hepatocytes
PBMC [20] = experiment: Inhibition of LPS-induced TNFalpha release in human PBMC cells; assay type: functional, cell-based; procedure, shortened: as §1
[21] = Drug metabolism in human Hepatocyte assessed as demethylation product M-1 formation; assay type: ADME, cell-based; details: hepatocytes
PBMC [22] = experiment: Inhibition of PHA-induced IFNgamma release in human PBMC cells relative to control; assay type: functional
[23] = Drug metabolism in dog Hepatocyte assessed as demethylation product M-4 formation; assay type: ADME, cell-based, Canis lupus familiaris; details: hepatocytes
PBMC [24] = experiment: Inhibition of PHA-induced IL2 release in human PBMC cells; assay type: functional, cell-based; procedure, shortened: as §1
[25] = Efflux ratio of apparent permeability from apical to basolateral side in human Caco2 cells; assay type: ADME, cell-based; details: Caco-2
Procedure, shortened: (§2)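 Caco-2 monolayers. Apparent permeability (Papp) was measured from the apical to the basolateral compartment and also in the reverse direction. Efflux ratio is Papp B→A divided by Papp A→B.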

[26] = Clearance in female Beagle dog plasma at 1 mg/kg, iv; assay type: ADME, organism-based, Canis lupus familiaris
[27] = Metabolic stability in human Hepatocyte assessed as intrinsic clearance; assay type: ADME, cell-based; details: hepatocytes, read-out: CLH (converted)
[28] = Drug metabolism in human Hepatocyte assessed as demethylation product M-4 formation; assay type: ADME, cell-based; details: hepatocytes
PBMC [29] = experiment: Inhibition of PHA-induced IL4 release in human PBMC cells relative to control; assay type: functional
PBMC [30] = experiment: Inhibition of PHA-induced IL4 release in human PBMC cells; assay type: functional, cell-based; procedure, shortened: as §1
[31] = Drug metabolism in rat Hepatocyte assessed as demethylation product M-1 formation; assay type: ADME, cell-based; details: hepatocytes
PBMC [32] = experiment: Inhibition of PHA-induced IL2 release in human PBMC cells relative to control; assay type: functional
[33] = Apparent permeability from apical to basolateral side in human Caco2 cells; assay type: ADME, cell-based; details: Caco-2; procedure, shortened: as §2
[34] = Drug metabolism in rat Hepatocyte assessed as demethylation product M-4 formation; assay type: ADME, cell-based; details: hepatocytes
PBMC [35] = experiment: Inhibition of LPS-induced IL12p40 release in human PBMC cells relative to control; assay type: functional
[36] = Drug metabolism in dog Hepatocyte assessed as demethylation product M-1 formation; assay type: ADME, cell-based, Canis lupus familiaris; details: hepatocytes
[37] = Drug metabolism in rat Hepatocyte assessed as demethylation product M-2 formation; assay type: ADME, cell-based; details: hepatocytes

Structure (SMILES): Nc1c(F)ccc2[nH]c(=O)ccc12
- Activity [5]: Toxic

Structure (SMILES): Nc1ccc(F)c2[nH]c(=O)ccc12
- Activity [5]: Toxic

Structure (SMILES): Nc1cc(F)cc2[nH]c(=O)ccc12
- Activity [5]: Non-Toxic

Structure (SMILES): CCOC[C@@](O)([C@@H](Nc1cc(F)cc2[nH]c(=O)ccc12)c1ccc(OC)c(F)c1Cl)C(F)(F)F
- EC50 [1]: 1.58 nM
- Emax (HeLa): 91%
- logP [2]: 3.8
- IC50 (THP-1 [3]): 0.794 nM
- Emax (THP-1 [4]): 99%

Structure (SMILES): CC[C@H]1c2c(cc(F)c(F)c2O)[C@H](Nc2cccc3[nH]c(=O)ccc23)[C@@](O)(C(F)(F)F)C1OC (stereo partly specified)
- EC50 [1]: 10 nM
- Emax (HeLa): 29%
- logP [2]: 3.1
- IC50 (THP-1 [3]): 6.31 nM
- Emax (THP-1 [4]): 78%

Structure (SMILES): Nc1cccc2c(=O)[nH]ccc12
- Activity [5]: Toxic

Now from value to molecule, other results behind:

- EC50 [1]: 0.631 nM
- logP [2]: 4.9
- IC50 (THP-1 [3]): 0.158 nM
Structure (SMILES): CCSC[C@@](O)([C@@H](Nc1cccc2nc(C)ccc12)c1ccc(OC)c(F)c1Cl)C(F)(F)F
- Emax (HeLa): 87%
- Emax (THP-1 [4]): 91%

- EC50 [1]: 3.98 nM
- logP [2]: 4.4
- IC50 (THP-1 [3]): 7.94 nM
Structure (SMILES): COc1ccc([C@H](Nc2cc(F)cc3[nH]c(=O)ccc23)[C@](O)(CN(C)C)C(F)(F)F)c(Cl)c1F
- Emax (HeLa): 62%
- Emax (THP-1 [4]): 109%

- EC50 [1]: 39.8 nM
- logP [2]: 5.3
- IC50 (THP-1 [3]): 5.01 nM
Structure (SMILES): COc1ccc([C@H](Nc2cccc3nc(C)ccc23)[C@](O)(CN(C)C)C(F)(F)F)c(Cl)c1F
- Emax (HeLa): 66%
- Emax (THP-1 [4]): 77%

- EC50 [1]: 12.6 nM
- logP [2]: 4.8
- IC50 (THP-1 [3]): 2.51 nM
Structure (SMILES): CCSC[C@@](O)([C@@H](Nc1cccc2nc(C)ccc12)c1ccc(C)cc1)C(F)(F)F
- Emax (HeLa): 66%
- Emax (THP-1 [4]): 87%

- clearance [6]: 60 mL/min/kg
- half-life [7]: 78 min
- CLint scaled [8]: 12 mL/min/kg
- clearance [9]: 20 mL/min/kg
- clearance [11]: 50 mL/min/kg
- EC50 [1]: 0.794 nM
- CLint scaled [13]: 21.7 mL/min/kg
- Vd [14]: 2.1 L/kg
- Vd [15]: 7 L/kg
- Drug metabolism [16]: Metabolite_Detected
- logP [2]: 3.3
- half-life [18]: 114 min
- Drug metabolism [19]: Metabolite_Detected
- Drug metabolism [21]: Metabolite_Detected
- Drug metabolism [23]: Metabolite_Notdetected
- IC50 (THP-1 [3]): 0.398 nM
- efflux ratio [25]: 0.5
- clearance [26]: 20 mL/min/kg
- CLint scaled [27]: 15.7 mL/min/kg
- Drug metabolism [28]: Metabolite_Detected
- Drug metabolism [31]: Metabolite_Detected
- Papp A→B [33]: 1.9 ×10⁻⁶ cm/s
- Drug metabolism [34]: Metabolite_Detected
- Drug metabolism [36]: Metabolite_Detected
- Drug metabolism [37]: Metabolite_Detected
Structure (SMILES): COC[C@@](O)([C@@H](Nc1cc(F)cc2[nH]c(=O)ccc12)c1ccc(OC)c(F)c1Cl)C(F)(F)F
- IC50 (PBMC [10]): 0.75 nM
- Efficacy (PBMC [12]): 98%
- Emax (HeLa): 85%
- IC50 (PBMC [17]): 0.7 nM
- IC50 (PBMC [20]): 0.92 nM
- Efficacy (PBMC [22]): 96%
- IC50 (PBMC [24]): 0.88 nM
- Emax (THP-1 [4]): 95%
- Efficacy (PBMC [29]): 99%
- IC50 (PBMC [30]): 0.42 nM
- Efficacy (PBMC [32]): 95%
- Efficacy (PBMC [35]): 96%

- EC50 [1]: 25.1 nM
- logP [2]: 3.4
- IC50 (THP-1 [3]): 20 nM
Structure (SMILES): CCSC[C@@](O)([C@@H](Nc1cccc2nc(C)ccc12)c1ccc(Cl)c(F)c1O)C(F)(F)F
- Emax (HeLa): 102%
- Emax (THP-1 [4]): 107%

- EC50 [1]: 1.58 nM
- logP [2]: 3.4
- IC50 (THP-1 [3]): 1.26 nM
Structure (SMILES): COc1ccc([C@H](Nc2cccc3nc(C)ccc23)[C@](O)(CC#N)C(F)(F)F)c(Cl)c1F
- Emax (HeLa): 80%
- Emax (THP-1 [4]): 83%
